Source: ChEMBL document CHEMBL2086252, “Syntheses and evaluation of anticonvulsant activity of novel branched alkyl carbamates” (J Med Chem, 2012)
Active and inactive are the calls of the source. The calls are words filed in the database; no cut-off is given here.

Tests used:
Mus musculus [1] = assay: Anticonvulsant activity in albino CF1 mouse assessed as protection against subcutaneous metrazol-induced seizures at 30 mg/kg, ip after 0.5 hrs; format: functional, organism-based; design: dose 30 mg/kg
In short: (§1)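 Mice dosed ip at 30, 100 or 300 mg/kg, then tested 0.5 h and 4 h after administration in the MES or scMet test. Protection was recorded as animals protected over animals tested. Neurotoxicity was recorded as motor impairment or sedation, as animals affected over animals tested.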

Mus musculus [2] = assay: Anticonvulsant activity in albino CF1 mouse assessed as protection against subcutaneous metrazol-induced seizures at 100 mg/kg, ip after 0.5 hrs; format: functional, organism-based; design: dose 100 mg/kg; in short: as §1
Mus musculus [3] = assay: Anticonvulsant activity in albino CF1 mouse assessed as protection against subcutaneous metrazol-induced seizures at 300 mg/kg, ip after 0.5 hrs; format: functional, organism-based; design: dose 300 mg/kg; in short: as §1
Mus musculus [4] = assay: Anticonvulsant activity in albino CF1 mouse assessed as protection against subcutaneous metrazol-induced seizures at 30 mg/kg, ip after 4 hrs; format: functional, organism-based; design: dose 30 mg/kg; in short: as §1
Mus musculus [5] = assay: Anticonvulsant activity in albino CF1 mouse assessed as protection against subcutaneous metrazol-induced seizures at 100 mg/kg, ip after 4 hrs; format: functional, organism-based; design: dose 100 mg/kg; in short: as §1
Mus musculus [6] = assay: Anticonvulsant activity in albino CF1 mouse assessed as protection against subcutaneous metrazol-induced seizures at 300 mg/kg, ip after 4 hrs; format: functional, organism-based; design: dose 300 mg/kg; in short: as §1
Mus musculus [7] = assay: Anticonvulsant activity in albino CF1 mouse assessed as protection against maximal electroshock-induced seizures at 30 mg/kg, ip after 0.5 hrs; format: functional, organism-based; design: dose 30 mg/kg; in short: as §1
Mus musculus [8] = assay: Anticonvulsant activity in albino CF1 mouse assessed as protection against maximal electroshock-induced seizures at 300 mg/kg, ip after 0.5 hrs; format: functional, organism-based; design: dose 300 mg/kg; in short: as §1
Mus musculus [9] = assay: Anticonvulsant activity in albino CF1 mouse assessed as protection against maximal electroshock-induced seizures at 30 mg/kg, ip after 4 hrs; format: functional, organism-based; design: dose 30 mg/kg; in short: as §1
Mus musculus [10] = assay: Anticonvulsant activity in albino CF1 mouse assessed as protection against maximal electroshock-induced seizures at 100 mg/kg, ip after 4 hrs; format: functional, organism-based; design: dose 100 mg/kg; in short: as §1
Mus musculus [11] = assay: Anticonvulsant activity in albino CF1 mouse assessed as protection against maximal electroshock-induced seizures at 300 mg/kg, ip after 4 hrs; format: functional, organism-based; design: dose 300 mg/kg; in short: as §1
Mus musculus [12] = assay: Neurotoxicity in albino CF1 mouse assessed as minimal motor impairment at 30 mg/kg, ip after 0.5 hrs by rotarod test; format: toxicity, organism-based; design: dose 30 mg/kg, route intraperitoneal; settings: in vivo; in short: as §1
Mus musculus [13] = assay: Neurotoxicity in albino CF1 mouse assessed as minimal motor impairment at 30 mg/kg, ip after 4 hrs by rotarod test; format: toxicity, organism-based; design: dose 30 mg/kg, route intraperitoneal; settings: in vivo; in short: as §1
Mus musculus [14] = assay: Neurotoxicity in albino CF1 mouse assessed as minimal motor impairment at 100 mg/kg, ip after 4 hrs by rotarod test; format: toxicity, organism-based; design: dose 100 mg/kg, route intraperitoneal; settings: in vivo; in short: as §1
Mus musculus [15] = assay: Neurotoxicity in albino CF1 mouse assessed as minimal motor impairment at 300 mg/kg, ip after 4 hrs by rotarod test; format: toxicity, organism-based; design: dose 300 mg/kg, route intraperitoneal; settings: in vivo; in short: as §1
Rattus norvegicus [16] = assay: Anticonvulsant activity in Sprague-Dawley albino rat assessed as protection against maximal electroshock-induced seizures at 30 mg/kg, po after 15 mins; format: functional, organism-based; design: dose 30 mg/kg
In short: (§2)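 Rats dosed orally. Anti-MES protection was scored as animals protected over animals tested at each time after dosing. Neurotoxicity was scored as motor impairment or sedation, as animals affected over animals tested.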

Rattus norvegicus [17] = assay: Anticonvulsant activity in Sprague-Dawley albino rat assessed as protection against maximal electroshock-induced seizures at 30 mg/kg, po after 30 mins; format: functional, organism-based; design: dose 30 mg/kg; in short: as §2
Rattus norvegicus [18] = assay: Anticonvulsant activity in Sprague-Dawley albino rat assessed as protection against maximal electroshock-induced seizures at 30 mg/kg, po after 1 hr; format: functional, organism-based; design: dose 30 mg/kg; in short: as §2
Rattus norvegicus [19] = assay: Anticonvulsant activity in Sprague-Dawley albino rat assessed as protection against maximal electroshock-induced seizures at 30 mg/kg, po after 2 hrs; format: functional, organism-based; design: dose 30 mg/kg; in short: as §2
Rattus norvegicus [20] = assay: Anticonvulsant activity in Sprague-Dawley albino rat assessed as protection against maximal electroshock-induced seizures at 30 mg/kg, po after 4 hrs; format: functional, organism-based; design: dose 30 mg/kg; in short: as §2
Rattus norvegicus [21] = assay: Neurotoxicity in Sprague-Dawley albino rat assessed as minimal motor impairment at 30 mg/kg, po by rotarod test; format: toxicity, organism-based; design: dose 30 mg/kg, route oral; settings: in vivo; in short: as §2
Rattus norvegicus [22] = assay: Neurotoxicity in pilocarpine-induced status epilepticus Sprague-Dawley albino rat model assessed as minimal motor impairment at 100 mg/kg, ip after 0.25 hr by rotarod test; format: toxicity, organism-based; design: dose 100 mg/kg, route intraperitoneal; settings: in vivo
Rattus norvegicus [23] = assay: Neurotoxicity in pilocarpine-induced status epilepticus Sprague-Dawley albino rat model assessed as minimal motor impairment at 300 mg/kg, ip after 0.25 hr by rotarod test; format: toxicity, organism-based; design: dose 300 mg/kg, route intraperitoneal; settings: in vivo
In short: (§3)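 Rat pilocarpine status epilepticus model: test carbamate given at 0 or 30 min after the first observed Racine stage 3 motor seizure, which marks SE onset. Neurotoxicity was scored within the same model.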

Rattus norvegicus [24] = assay: Neurotoxicity in pilocarpine-induced status epilepticus Sprague-Dawley albino rat model assessed as minimal motor impairment at 30 mg/kg, ip after 0.25 hr by rotarod test; format: toxicity, organism-based; design: dose 30 mg/kg, route intraperitoneal; settings: in vivo; in short: as §3
Rattus norvegicus [25] = assay: Neurotoxicity in pilocarpine-induced status epilepticus Sprague-Dawley albino rat model assessed as minimal motor impairment at 100 mg/kg, ip after 0.5 hrs by rotarod test; format: toxicity, organism-based; design: dose 100 mg/kg, route intraperitoneal; settings: in vivo
Rattus norvegicus [26] = assay: Neurotoxicity in pilocarpine-induced status epilepticus Sprague-Dawley albino rat model assessed as minimal motor impairment at 300 mg/kg, ip after 0.5 hrs by rotarod test; format: toxicity, organism-based; design: dose 300 mg/kg, route intraperitoneal; settings: in vivo; in short: as §3
Rattus norvegicus [27] = assay: Neurotoxicity in pilocarpine-induced status epilepticus Sprague-Dawley albino rat model assessed as minimal motor impairment at 30 mg/kg, ip after 0.5 hrs by rotarod test; format: toxicity, organism-based; design: dose 30 mg/kg, route intraperitoneal; settings: in vivo; in short: as §3
Rattus norvegicus [28] = assay: Neurotoxicity in pilocarpine-induced status epilepticus Sprague-Dawley albino rat model assessed as minimal motor impairment at 300 mg/kg, ip after 1 hr by rotarod test; format: toxicity, organism-based; design: dose 300 mg/kg, route intraperitoneal; settings: in vivo; in short: as §3
Rattus norvegicus [29] = assay: Neurotoxicity in pilocarpine-induced status epilepticus Sprague-Dawley albino rat model assessed as minimal motor impairment at 30 mg/kg, ip after 1 hr by rotarod test; format: toxicity, organism-based; design: dose 30 mg/kg, route intraperitoneal; settings: in vivo; in short: as §3
Rattus norvegicus [30] = assay: Neurotoxicity in pilocarpine-induced status epilepticus Sprague-Dawley albino rat model assessed as minimal motor impairment at 100 mg/kg, ip after 2 hrs by rotarod test; format: toxicity, organism-based; design: dose 100 mg/kg, route intraperitoneal; settings: in vivo
Rattus norvegicus [31] = assay: Neurotoxicity in pilocarpine-induced status epilepticus Sprague-Dawley albino rat model assessed as minimal motor impairment at 300 mg/kg, ip after 2 hrs by rotarod test; format: toxicity, organism-based; design: dose 300 mg/kg, route intraperitoneal; settings: in vivo; in short: as §3
Rattus norvegicus [32] = assay: Neurotoxicity in pilocarpine-induced status epilepticus Sprague-Dawley albino rat model assessed as minimal motor impairment at 30 mg/kg, ip after 2 hrs by rotarod test; format: toxicity, organism-based; design: dose 30 mg/kg, route intraperitoneal; settings: in vivo; in short: as §3
Rattus norvegicus [33] = assay: Neurotoxicity in pilocarpine-induced status epilepticus Sprague-Dawley albino rat model assessed as minimal motor impairment at 100 mg/kg, ip after 4 hrs by rotarod test; format: toxicity, organism-based; design: dose 100 mg/kg, route intraperitoneal; settings: in vivo
Rattus norvegicus [34] = assay: Neurotoxicity in pilocarpine-induced status epilepticus Sprague-Dawley albino rat model assessed as minimal motor impairment at 300 mg/kg, ip after 4 hrs by rotarod test; format: toxicity, organism-based; design: dose 300 mg/kg, route intraperitoneal; settings: in vivo; in short: as §3
Rattus norvegicus [35] = assay: Neurotoxicity in pilocarpine-induced status epilepticus Sprague-Dawley albino rat model assessed as minimal motor impairment at 30 mg/kg, ip after 4 hrs by rotarod test; format: toxicity, organism-based; design: dose 30 mg/kg, route intraperitoneal; settings: in vivo; in short: as §3
Rattus norvegicus [36] = assay: Neurotoxicity in pilocarpine-induced status epilepticus Sprague-Dawley albino rat model assessed as minimal motor impairment at 100 mg/kg, ip after 1 hr by rotarod test; format: toxicity, organism-based; design: dose 100 mg/kg, route intraperitoneal; settings: in vivo
Mus musculus [37] = assay: Anticonvulsant activity in albino CF1 mouse assessed as protection against maximal electroshock-induced seizures at 100 mg/kg, ip after 0.5 hrs; format: functional, organism-based; design: dose 100 mg/kg; in short: as §1
Mus musculus [38] = assay: Neurotoxicity in albino CF1 mouse assessed as minimal motor impairment at 100 mg/kg, ip after 0.5 hrs by rotarod test; format: toxicity, organism-based; design: dose 100 mg/kg, route intraperitoneal; settings: in vivo; in short: as §1
Mus musculus [39] = assay: Neurotoxicity in albino CF1 mouse assessed as minimal motor impairment at 300 mg/kg, ip after 0.5 hrs by rotarod test; format: toxicity, organism-based; design: dose 300 mg/kg, route intraperitoneal; settings: in vivo; in short: as §1

SMILES | Activity (Mus musculus [1]) | Activity (Mus musculus [2]) | Activity (Mus musculus [3]) | Activity (Mus musculus [4]) | Activity (Mus musculus [5]) | Activity (Mus musculus [6]) | Activity (Mus musculus [7]) | Activity (Mus musculus [8]) | Activity (Mus musculus [9]) | Activity (Mus musculus [10]) | Activity (Mus musculus [11]) | Activity (Mus musculus [12]) | Activity (Mus musculus [15]) | Activity (Rattus norvegicus [16]) | Activity (Rattus norvegicus [17]) | Activity (Rattus norvegicus [20]) | Activity (Rattus norvegicus [21]) | Activity (Rattus norvegicus [22]) | Activity (Rattus norvegicus [23]) | Activity (Rattus norvegicus [24]) | other results
CCCC(COC(N)=O)C(C)CC (racemic) | inactive | inactive | Active | inactive | inactive | inactive | inactive | Active | inactive | inactive | Active | Non-toxic | Non-toxic | inactive | inactive | inactive | Non-toxic | Toxic | Non-toxic | Toxic | Activity (Mus musculus [13]): Non-toxic; Activity (Mus musculus [14]): Non-toxic; Activity (Rattus norvegicus [18]): inactive; Activity (Rattus norvegicus [19]): inactive; Activity (Rattus norvegicus [25]): Toxic; Activity (Rattus norvegicus [26]): Non-toxic; Activity (Rattus norvegicus [27]): Toxic; Activity (Rattus norvegicus [28]): Non-toxic; Activity (Rattus norvegicus [29]): Toxic; Activity (Rattus norvegicus [30]): Non-toxic; Activity (Rattus norvegicus [31]): Non-toxic; Activity (Rattus norvegicus [32]): Toxic; Activity (Rattus norvegicus [33]): Non-toxic; Activity (Rattus norvegicus [34]): Non-toxic; Activity (Rattus norvegicus [35]): Toxic
CCCC(CCC)COC(=O)NC | inactive | inactive | Active | inactive | inactive | inactive | inactive | Active | inactive | inactive | Active | Non-toxic | Non-toxic | inactive | inactive | inactive | Non-toxic | Toxic | Toxic | Non-toxic | Activity (Rattus norvegicus [18]): inactive; Activity (Rattus norvegicus [19]): inactive; Activity (Rattus norvegicus [25]): Toxic; Activity (Rattus norvegicus [26]): Toxic; Activity (Rattus norvegicus [27]): Non-toxic; Activity (Rattus norvegicus [36]): Toxic; Activity (Rattus norvegicus [28]): Toxic; Activity (Rattus norvegicus [29]): Non-toxic; Activity (Rattus norvegicus [30]): Non-toxic; Activity (Rattus norvegicus [31]): Toxic; Activity (Rattus norvegicus [32]): Non-toxic; Activity (Rattus norvegicus [33]): Non-toxic; Activity (Rattus norvegicus [34]): Toxic; Activity (Rattus norvegicus [35]): Non-toxic
CCC(COC(N)=O)CC(C)C (racemic) | inactive | inactive | Active | inactive | inactive | inactive | inactive | Active | inactive | inactive | inactive | Non-toxic | Non-toxic | inactive | inactive | inactive | Non-toxic | Toxic | Toxic | Non-toxic | Activity (Mus musculus [37]): inactive; Activity (Mus musculus [38]): Non-toxic; Activity (Mus musculus [39]): Toxic; Activity (Mus musculus [13]): Non-toxic; Activity (Mus musculus [14]): Non-toxic; Activity (Rattus norvegicus [25]): Toxic; Activity (Rattus norvegicus [26]): Toxic; Activity (Rattus norvegicus [27]): Non-toxic; Activity (Rattus norvegicus [28]): Toxic; Activity (Rattus norvegicus [29]): Non-toxic; Activity (Rattus norvegicus [30]): Non-toxic; Activity (Rattus norvegicus [32]): Non-toxic; Activity (Rattus norvegicus [33]): Non-toxic; Activity (Rattus norvegicus [34]): Non-toxic; Activity (Rattus norvegicus [35]): Non-toxic
